TDP2 inh = TDP2 (human) inhibition, absorbance primary screen; recombinant TDP2, T5PNP hydrolysis, p-nitrophenol absorbance 415 nm; inhibition, % at 12.8 µM; 0.34% of 370,000 active; AID 720702;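 active = inhibition above the mean of all tested compounds plus 3 SD, set per campaign, cut at about 25% in these data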
Target sequence (O95551 whole entry, looked up): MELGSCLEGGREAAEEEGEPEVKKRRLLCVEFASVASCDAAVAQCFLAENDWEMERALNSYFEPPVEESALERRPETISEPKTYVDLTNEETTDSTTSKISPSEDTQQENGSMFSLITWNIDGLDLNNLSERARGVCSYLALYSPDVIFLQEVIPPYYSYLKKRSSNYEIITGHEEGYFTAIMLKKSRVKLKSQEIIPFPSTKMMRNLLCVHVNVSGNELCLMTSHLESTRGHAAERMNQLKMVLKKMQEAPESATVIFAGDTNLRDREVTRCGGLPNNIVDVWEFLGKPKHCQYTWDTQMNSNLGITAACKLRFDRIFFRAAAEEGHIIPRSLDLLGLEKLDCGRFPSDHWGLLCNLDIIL
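Assay system: Recombinant human TDP2 | Quantity: 120 nM TDP2 per well | Incubation: 2 h at 37 °C | Signal: Epi absorbance | Evaluation: Percent inhibition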
Casp6 inh = inhibitors of human caspase-6 | 0.53% of 350,000 active | P55212 | inhibition, % at 12.5 µM | purified caspase-6, Z-VEID-R110 cleavage fluorescence;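 active = mean inhibition across replicates at least about 35%, with every replicate also reaching that limit, limit read from the data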
Target sequence (P55212 24-179 limits assumed): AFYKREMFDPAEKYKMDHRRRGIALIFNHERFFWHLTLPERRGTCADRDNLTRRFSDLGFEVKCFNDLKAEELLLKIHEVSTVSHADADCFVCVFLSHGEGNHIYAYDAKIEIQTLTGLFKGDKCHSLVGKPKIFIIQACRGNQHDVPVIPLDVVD
Target sequence (P55212 194-293 limits assumed): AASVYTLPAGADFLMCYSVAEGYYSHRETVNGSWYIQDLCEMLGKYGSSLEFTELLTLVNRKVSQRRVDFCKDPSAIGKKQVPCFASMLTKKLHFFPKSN
UHRF1 MBD2 ctr = human UHRF1 methylated DNA binding inhibitors; 0.75% of 370,000 active; UHRF1 binding to methylated oligo, TR-FRET; AID 687016; inhibition, % at 4.4 µM; Q96T88; in the data active = inhibition above about 21%;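 note: UHRF1 SRA domain binding a hemimethylated CpG hairpin DNA probe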
NSD2 inh = inhibitors of human histone methyltransferase NSD2 | O96028 | NSD2 peptide methylation, AlphaScreen, 120 min | inhibition, % at 12.5 µM | 0.54% of 310,000 active | AID 743445; in the data active = inhibition above about 50%
LEDGF integ inh = blocks HIV-1 LEDGF/p75-dependent DNA integration; TR-FRET IN-LEDGF/p75 DNA integration, Eu/Cy5; 0.64% of 370,000 active; inhibition, % at 3.7 µM;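 active = inhibition above the screen-wide mean plus 3 SD, cut at about 13% in these data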;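 note: signal is the Cy5 over europium emission ratio at 671 and 618 nm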
MBD2 DNA inh = MBD2-methylated oligo binding inhibition | TR-FRET, MBD2 binding to methylated oligonucleotide | inhibition, % at 4.4 µM | 0.31% of 370,000 active | AID 686964; in the data active = inhibition above about 13%
Numbers stand for hits; . = inactive; / = not tested or not shown. Shown are actives, neighbours in structure and some others; about 1.8% of the full set was active somewhere.

SMILES | TDP2 inh | Casp6 inh | UHRF1 MBD2 ctr | NSD2 inh | LEDGF integ inh | MBD2 DNA inh
O=C1Cc2cc(S(=O)(=O)N3CCN(c4ccc(C(=O)O)cc4)CC3)ccc2N1 | . | 38 | . | / | . | .
O=C(NCc1cccc(CNC(=O)C(=O)NCC2CCCO2)c1)C(=O)NCC1CCCO1 (stereo not drawn) | . | . | . | . | . | .
Fc1ccc(/C=N/NC(=S)Nc2cccnc2)cc1 | . | 48 | . | . | . | .
CCOC(=O)N1CCN(C(=O)COc2ccccc2[N+](=O)[O-])CC1 | . | . | . | . | . | .
Cc1noc(C)c1NC(=O)N[C@H]1CC[C@@H](CCNC(=O)C2CC2)O[C@H]1CO | / | . | / | / | / | /
CC(=O)N1c2ccc(S(=O)(=O)N3CCCC3C(=O)NCc3ccccc3Cl)cc2CC1C (stereo not drawn) | . | . | 49 | / | . | .
NS(=O)(=O)c1ccc(O)c(NC(=O)c2ccc([N+](=O)[O-])o2)c1 | . | . | 42 | . | . | .
CC1(C)N([O-])c2cc([N+](=O)[O-])ccc2[N+]1=O | . | 38 | . | 85 | 21 | .
CCOc1ccc(NC(=O)CCS(=O)(=O)c2ccc(Br)cc2)cc1 | . | 66 | . | . | . | .
OCCN(CCO)CC(O)COc1ccc2c(c1)OCO2 (stereo not drawn) | . | / | 67 | . | . | .
S=C(N/N=C/c1ccc2ncccc2c1)Nc1ccccc1 | . | . | 32 | . | . | .
Cc1cccc(N=O)n1 | . | . | . | / | . | .
Cc1ccc(S(=O)(=O)N2CCN(C(=O)CCOc3cc(C)ccc3C)CC2)cc1 | . | . | . | . | . | .
C[C@@H]1CN([C@@H](C)CO)C(=O)c2cc(C#CCc3ccccc3)cnc2O[C@@H]1CN(C)Cc1ccccc1 | / | . | / | / | / | /
Cc1cccc(N2CCN(C(=O)C3CCN(S(=O)(=O)c4cccc5nsnc45)CC3)CC2C)c1 (stereo not drawn) | . | / | . | . | . | .
O=C1CCC(=O)N1OCCCOc1ccc2c(c1)CCC2 | . | / | . | . | . | .
O=C(Cc1cccnc1)N1CC2(C1)[C@H](c1ccccc1)[C@@H](CO)N2C(=O)C1CCCC1 | / | . | / | / | / | /
O=C(Nc1ccc(Cl)cc1)N[C@H]1CC[C@H](CCn2cc(C3(O)CCCC3)nn2)O[C@H]1CO | / | . | / | / | / | /
COCc1cc(=O)n2[nH]c(N)nc2n1 | . | . | . | . | . | .
Cc1noc(C)c1NC(=O)N(C)C[C@@H]1Oc2ccc(NC(=O)Cc3cn(C)c4ccccc34)cc2C(=O)N([C@H](C)CO)C[C@@H]1C | / | . | / | / | / | /
COc1ccc(OC)c2[nH]c(=O)c(CCNC(=O)c3cc4ccccc4oc3=O)cc12 | / | / | / | . | / | /
O=C(O)c1cn(-c2ccc(F)cc2)c2cc(Cl)c(F)cc2c1=O | . | . | 28 | . | . | .
CN1C(=O)c2cc(NC(=O)c3cccs3)ccc2OC[C@H]2O[C@@H](CC(=O)N3CCCCC3)CC[C@@H]21 | / | . | / | / | / | /
O=C(Nc1ccccc1N1CCOCC1)c1cccc(S(=O)(=O)Nc2ccccc2F)c1 | . | . | . | / | . | .
Cc1cc(C)cc(NC(=S)Nc2cccc3ccccc23)c1 | . | . | 66.5 | . | . | .
SMILES | TDP2 inh | Casp6 inh | UHRF1 MBD2 ctr | NSD2 inh | LEDGF integ inh | MBD2 DNA inh
COc1ccc(OC)c(NC(=O)C2(C)CCN2C(=O)CC2CC2)c1 (stereo not drawn) | . | . | 28.2 | . | . | .
CC=Cc1ccc2n(c1=O)C[C@H]1[C@H](CO)[C@@H](C(=O)Nc3ccccc3)N(CC3CCCC3)[C@@H]21 (mixture of isomers) | / | . | / | / | / | /
COc1ccc(CN2CC(C(=O)NCCCN3CCN(C)CC3)CC2=O)cc1 (stereo not drawn) | . | / | . | / | . | 18
Cc1[nH]ncc1Nc1c(C(C)C)cccc1C(C)C | . | 55 | . | / | . | .
CCOC(=O)[C@]12CCCC=C1N(Cc1ccccc1)C(=O)[C@H](CC(=O)NCc1ccccc1)C2 | . | . | . | / | . | .
O=C(O)c1ccccc1C(=O)c1ccc(Cl)cc1 | . | . | . | . | . | .
O=C(O)CCC(=O)Nc1sc2c(c1C(=O)Nc1ccccc1)CCCCC2 | . | 47 | . | . | . | .
CC(C)N(CC#CCC(O)(c1ccccc1)c1ccccc1)CCO | . | / | 26 | . | . | .
COc1cc(C(=O)OCC(=O)N2CCCC2=O)cc(OC)c1C | . | 37 | . | . | . | .
C[C@H](CO)N1C[C@H](C)[C@H](CN(C)Cc2cccc(C(=O)O)c2)Oc2ncc(C#CCN(C)C)cc2C1=O | / | . | / | / | / | /
CCOC(=O)C1(Cc2ccccc2C)CCCN(C(=O)CCc2cccnc2)C1 (stereo not drawn) | . | 60 | . | . | . | .
CC(C)CC#Cc1ccc2c(c1)O[C@@H](CN(C)Cc1ccccc1F)[C@H](C)CN([C@H](C)CO)S2(=O)=O | / | . | / | / | / | /
CC1=C(C(=O)OC(C)C)C(c2cccnc2)C2=C(CCCC2=O)N1 (stereo not drawn) | . | / | 91 | . | . | .
CCOc1cc(C2C(C#N)=C(N)Oc3n[nH]c(CC)c32)ccc1OCCN1CCOCC1 (stereo not drawn) | . | / | 22.0 | . | . | .
O=C(COC(=O)CNC(=O)c1ccc(Cl)c([N+](=O)[O-])c1)NNC(=O)c1cccs1 | . | . | . | . | . | .
C[C@H](CO)N1C[C@H](C)[C@H](CN(C)Cc2ccc(-c3ccccc3)cc2)Oc2ccc(NC(=O)NC3CCCCC3)cc2CC1=O | / | . | / | / | / | /
COc1ccc(Cc2nnc(NC(=O)C(C)C)s2)cc1 | . | . | 30 | . | . | .
CCOC(=O)c1c(C)oc2c1c(C=NC1CCS(=O)(=O)C1)c(O)c1ccccc12 (stereo not drawn) | . | / | . | 87.5 | . | .
CCOc1ccc(N(C)Cc2cc(=O)oc3ccc(OCC)cc23)cc1 | . | . | 22 | . | . | .
COc1cc(/C=C2\CC/C(=C\c3cc(OC)c(OC)c(OC)c3)C2=O)cc(OC)c1OC | . | . | . | . | . | .
C#CCN([C@H](/C=C/C1CC1)[C@@H](O)Cc1ccccc1)[C@@H](Cc1ccccc1)C(=O)OC | / | . | / | / | / | /
O=C(C[C@H]1CC[C@H]2[C@@H](COC[C@@H](O)CN2S(=O)(=O)c2ccccc2F)O1)NCc1ccccc1Cl | / | . | / | / | / | /
O=C(N/N=C/c1ccc(Cl)cc1)C(=O)N1CCCCCC1 | . | . | 27 | . | . | .
Cc1ccc(NS(=O)(=O)c2ccc(Br)s2)nc1 | . | 36.8 | . | . | . | .
O=C(c1cccc(S(=O)(=O)N2CCOCC2)c1)N1CCCCCC1 | . | / | 40 | . | . | .

Screening data as filed in PubChem.
